The values below come from ChEMBL document CHEMBL3616427, “Design, synthesis, and biological evaluation of amide imidazole derivatives as novel metabolic enzyme CYP26A1 inhibitors” (Bioorg Med Chem, 2015).

Cytochrome P450 3A4, sequence (P08684 whole entry): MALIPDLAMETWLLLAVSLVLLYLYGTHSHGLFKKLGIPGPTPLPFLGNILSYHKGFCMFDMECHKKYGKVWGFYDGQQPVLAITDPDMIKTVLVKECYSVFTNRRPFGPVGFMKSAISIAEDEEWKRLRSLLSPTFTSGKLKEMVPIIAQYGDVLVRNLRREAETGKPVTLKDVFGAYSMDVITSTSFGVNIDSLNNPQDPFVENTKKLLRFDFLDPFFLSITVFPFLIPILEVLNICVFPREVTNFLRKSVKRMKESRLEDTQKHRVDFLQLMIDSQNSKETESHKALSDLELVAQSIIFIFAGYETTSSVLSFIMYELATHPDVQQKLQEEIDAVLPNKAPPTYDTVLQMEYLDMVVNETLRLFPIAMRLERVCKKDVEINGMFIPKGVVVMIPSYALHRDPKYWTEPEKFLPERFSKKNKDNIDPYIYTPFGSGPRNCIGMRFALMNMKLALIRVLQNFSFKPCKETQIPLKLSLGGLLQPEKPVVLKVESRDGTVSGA

One data set deals with T1, Cytochrome P450 26A1 (Homo sapiens, UniProt O43174).
T1 sequence (O43174 whole entry): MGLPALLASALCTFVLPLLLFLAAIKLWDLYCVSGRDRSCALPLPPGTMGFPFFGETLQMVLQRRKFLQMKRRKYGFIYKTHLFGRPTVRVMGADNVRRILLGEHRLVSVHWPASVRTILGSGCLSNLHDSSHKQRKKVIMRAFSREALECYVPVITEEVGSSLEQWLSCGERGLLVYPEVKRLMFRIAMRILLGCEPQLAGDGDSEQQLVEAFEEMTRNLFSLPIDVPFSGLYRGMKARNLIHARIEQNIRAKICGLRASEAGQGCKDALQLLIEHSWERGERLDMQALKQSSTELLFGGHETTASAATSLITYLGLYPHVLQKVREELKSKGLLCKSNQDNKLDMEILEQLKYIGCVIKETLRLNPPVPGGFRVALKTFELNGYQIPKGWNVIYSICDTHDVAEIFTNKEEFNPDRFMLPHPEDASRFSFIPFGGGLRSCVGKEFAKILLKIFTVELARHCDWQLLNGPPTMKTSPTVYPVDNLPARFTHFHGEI
Briefly: Inhibition of CYP26A1 (unknown origin).
Conditions: not given
Usually IC50 stands for the concentration that gives 50% inhibition. The molecule `CCC(CC)[C@H](c1ccc(Nc2nc3ccccc3s2)cc1)n1cncn1` came in with a half-inhibitory concentration (IC50) of 0.004 µM.
Turning to `CC(C(c1ccc(Nc2nc3ccccc3s2)cc1)n1cncn1)N(C)C` (stereo not drawn), inhibition was half-maximal at 0.01 µM (IC50).

In the next data set the target is T1, Cytochrome P450 26A1. The data set can be described thus: Inhibition of CYP26A1 in ATRA-induced human HL60 cell microsomes incubated for 30 mins in dark condition with NADPH and ATRA by HPLC method. The format is cell-based, HL-60.
Conditions: not given
Molecule `COC(=O)C(Cn1ccnc1)NC(=O)c1ccc(-c2ccccc2)cc1` (stereo not drawn) yielded an IC50 of 0.37 µM.
`CCOC(=O)C(Cn1ccnc1)NC(=O)c1ccc(-c2ccccc2)cc1` (stereo not drawn) gave an IC50 of 0.65 µM.
For the molecule `CCCOC(=O)C(Cn1ccnc1)NC(=O)c1ccc(-c2ccccc2)cc1` (stereo not drawn), half-maximal inhibition (IC50) required 0.79 µM.
For `CC(C)OC(=O)C(Cn1ccnc1)NC(=O)c1ccc(-c2ccccc2)cc1` (stereo not drawn), the IC50 is 0.54 µM.
In the case of `CC(C)COC(=O)C(Cn1ccnc1)NC(=O)c1ccc(-c2ccccc2)cc1` (stereo not drawn), the IC50 was 0.97 µM.
`COC(=O)C(Cn1ccnc1)NC(=O)c1c(C)nn(-c2ccccc2)c1Cl` (stereo not drawn) had an IC50 of 0.22 µM.
Molecule `CCOC(=O)C(Cn1ccnc1)NC(=O)c1c(C)nn(-c2ccccc2)c1Cl` (stereo not drawn) had an IC50 of 0.6 µM.

The subject of a further data set is HL-60. Briefly: Growth inhibition of human HL60 cells at 10 uM incubated for 48 hrs by MTT assay. The format is functional. Particulars: HL-60, 48 h, read-out: GI. Summed up: (§1)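 HL-60 cells plated at 1–104 cells/well (so in the source) and held 24 h at 37 °C, then exposed 48 h to inhibitor at 10 µM and/or ATRA at 0.1 µM. MTT (2 mg/mL) was added for 4 h at 37 °C, the supernatant was discarded, formazan was dissolved in DMSO and absorbance read at 570 nm. Percent growth inhibition reported.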
In general terms: Tetrazolium dyes change colour on reduction, which living cells bring about.
`COC(=O)C(Cn1ccnc1)NC(=O)c1ccc(-c2ccccc2)cc1` (stereo not drawn): the inhibition of growth at 10 µM was found to be 9.64%.
As for `CCOC(=O)C(Cn1ccnc1)NC(=O)c1ccc(-c2ccccc2)cc1` (stereo not drawn), the inhibition of growth at 10 µM was found to be 7.61%.
Consider `CCCOC(=O)C(Cn1ccnc1)NC(=O)c1ccc(-c2ccccc2)cc1` (stereo not drawn), for which the inhibition of growth at 10 µM is 5.04%.
Regarding `CC(C)OC(=O)C(Cn1ccnc1)NC(=O)c1ccc(-c2ccccc2)cc1` (stereo not drawn), the inhibition of growth at 10 µM was 6.58%.
As to `CC(C)COC(=O)C(Cn1ccnc1)NC(=O)c1ccc(-c2ccccc2)cc1` (stereo not drawn), the inhibition of growth at 10 µM was found to be 8.99%.
Still for that read-out and setting: next, `COC(=O)C(Cn1ccnc1)NC(=O)c1c(C)nn(-c2ccccc2)c1Cl` (stereo not drawn): 10.9%; `CCOC(=O)C(Cn1ccnc1)NC(=O)c1c(C)nn(-c2ccccc2)c1Cl` (stereo not drawn): 7.25%.

The subject of a further data set is HL-60. Briefly: Growth inhibition of human HL60 cells at 10 uM incubated for 48 hrs in presence of 0.1 uM ATRA by MTT assay. The format is functional.
Conditions: not given
Summed up:
as §1
For `COC(=O)C(Cn1ccnc1)NC(=O)c1ccc(-c2ccccc2)cc1` (stereo not drawn), the “growth inhibition (GI)” value is 51.38%.
On to `CCOC(=O)C(Cn1ccnc1)NC(=O)c1ccc(-c2ccccc2)cc1` (stereo not drawn), for which the “growth inhibition (GI)” value is 48.19%.
For the molecule `CCCOC(=O)C(Cn1ccnc1)NC(=O)c1ccc(-c2ccccc2)cc1` (stereo not drawn), the “growth inhibition (GI)” value stood at 42.92%.
On to `CC(C)OC(=O)C(Cn1ccnc1)NC(=O)c1ccc(-c2ccccc2)cc1` (stereo not drawn), for which the “growth inhibition (GI)” value is given as 54.58%.
For the molecule `CC(C)COC(=O)C(Cn1ccnc1)NC(=O)c1ccc(-c2ccccc2)cc1` (stereo not drawn), the “growth inhibition (GI)” value worked out at 46.55%.
In the case of `COC(=O)C(Cn1ccnc1)NC(=O)c1c(C)nn(-c2ccccc2)c1Cl` (stereo not drawn), the “growth inhibition (GI)” value amounted to 55.36%.
On the same count and under the same terms, next, `CCOC(=O)C(Cn1ccnc1)NC(=O)c1c(C)nn(-c2ccccc2)c1Cl` (stereo not drawn): 52.17%.

Another data set relates to HL-60. Briefly: Induction of cell differentiation in human HL60 cells at 10 uM incubated for 72 hrs by NBT dye based assay. The format is functional.
Conditions: not given
`COC(=O)C(Cn1ccnc1)NC(=O)c1ccc(-c2ccccc2)cc1` (stereo not drawn) returned an Activity of 0%.
`CCOC(=O)C(Cn1ccnc1)NC(=O)c1ccc(-c2ccccc2)cc1` (stereo not drawn) displayed an Activity of 0%.
On to `CCCOC(=O)C(Cn1ccnc1)NC(=O)c1ccc(-c2ccccc2)cc1` (stereo not drawn), for which the Activity is recorded as 0%.
`CC(C)OC(=O)C(Cn1ccnc1)NC(=O)c1ccc(-c2ccccc2)cc1` (stereo not drawn) yielded an Activity of 0%.
For the molecule `CC(C)COC(=O)C(Cn1ccnc1)NC(=O)c1ccc(-c2ccccc2)cc1` (stereo not drawn), the Activity came out at 0%.
With `COC(=O)C(Cn1ccnc1)NC(=O)c1c(C)nn(-c2ccccc2)c1Cl` (stereo not drawn), the Activity is 0%.
Consider `CCOC(=O)C(Cn1ccnc1)NC(=O)c1c(C)nn(-c2ccccc2)c1Cl` (stereo not drawn), for which the Activity turned out to be 0%.

In a further data set the test system is HL-60. The data set can be described thus: Induction of cell differentiation in human HL60 cells at 10 uM incubated for 72 hrs in presence of 0.1 uM ATRA by NBT dye based assay.
Conditions: not given
The format is functional.
In the case of `COC(=O)C(Cn1ccnc1)NC(=O)c1ccc(-c2ccccc2)cc1` (stereo not drawn), the Activity is on record as 47.69%.
As to `CCOC(=O)C(Cn1ccnc1)NC(=O)c1ccc(-c2ccccc2)cc1` (stereo not drawn), the Activity is on record as 45.64%.
`CCCOC(=O)C(Cn1ccnc1)NC(=O)c1ccc(-c2ccccc2)cc1` (stereo not drawn): the Activity came to 44.78%.
On the same count and under the same terms, next, `CC(C)OC(=O)C(Cn1ccnc1)NC(=O)c1ccc(-c2ccccc2)cc1` (stereo not drawn): 53.91%; `CC(C)COC(=O)C(Cn1ccnc1)NC(=O)c1ccc(-c2ccccc2)cc1` (stereo not drawn): 39.87%; `COC(=O)C(Cn1ccnc1)NC(=O)c1c(C)nn(-c2ccccc2)c1Cl` (stereo not drawn): 50.51%.
Take `CCOC(=O)C(Cn1ccnc1)NC(=O)c1c(C)nn(-c2ccccc2)c1Cl` (stereo not drawn): the Activity turned out to be 46.44%.

The next data set concerns the target Cytochrome P450 3A4 (Homo sapiens, UniProt P08684). The data set can be described thus: Inhibition of CYP3A4 (unknown origin) incubated for 45 mins using NADPH by fluorescence assay. The format is ADME.
Conditions: not given
`COC(=O)C(Cn1ccnc1)NC(=O)c1c(C)nn(-c2ccccc2)c1Cl` (stereo not drawn) came in with an IC50 of 1.17 µM.

The target of another data set is Cytochrome P450 2D6 (Homo sapiens, UniProt P10635). The data set can be described thus: Inhibition of CYP2D6 (unknown origin) incubated for 45 mins using NADPH and ATRA by HPLC assay.
Cytochrome P450 2D6, sequence (P10635 whole entry): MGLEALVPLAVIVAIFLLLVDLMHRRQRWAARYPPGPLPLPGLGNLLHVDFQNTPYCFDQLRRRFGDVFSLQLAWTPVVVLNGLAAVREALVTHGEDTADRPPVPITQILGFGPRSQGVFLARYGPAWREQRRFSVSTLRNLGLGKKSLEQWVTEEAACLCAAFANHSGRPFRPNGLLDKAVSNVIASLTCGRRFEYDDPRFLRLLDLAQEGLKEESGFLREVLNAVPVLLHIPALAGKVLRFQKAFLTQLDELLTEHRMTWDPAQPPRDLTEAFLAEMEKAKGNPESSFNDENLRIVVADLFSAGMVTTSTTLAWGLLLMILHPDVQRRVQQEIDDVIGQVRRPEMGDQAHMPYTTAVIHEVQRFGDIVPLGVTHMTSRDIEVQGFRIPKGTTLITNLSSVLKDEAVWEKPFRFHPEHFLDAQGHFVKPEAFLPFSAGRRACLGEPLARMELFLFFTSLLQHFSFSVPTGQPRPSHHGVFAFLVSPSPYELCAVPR
Conditions: not given
The format is ADME.
The molecule `COC(=O)C(Cn1ccnc1)NC(=O)c1c(C)nn(-c2ccccc2)c1Cl` (stereo not drawn) returned a 50% inhibitory concentration (IC50) of 5.56 µM.

The next data set addresses T1, Cytochrome P450 26A1. Briefly: Inhibition of CYP26A1-mediated ATRA metabolism in human HL60 cells assessed as ATRA level at 5 uM incubated for 24 hrs by HPLC method (reference value: 7.19 uM). The format is cell-based. Particulars: hl-60, 24 h.
In the case of `COC(=O)C(Cn1ccnc1)NC(=O)c1c(C)nn(-c2ccccc2)c1Cl` (stereo not drawn), the Activity turned out to be 9.3 µM.

The next data set has as its target T1, Cytochrome P450 26A1. The data set can be described thus: Inhibition of CYP26A1-mediated ATRA metabolism in human HL60 cells assessed as ATRA level at 5 uM incubated for 48 hrs by HPLC method (reference value: 4.95 uM). The format is cell-based. To be noted: hl-60, 48 h.
Turning to `COC(=O)C(Cn1ccnc1)NC(=O)c1c(C)nn(-c2ccccc2)c1Cl` (stereo not drawn), the Activity is 7.45 µM.

For a further data set, the target named is T1, Cytochrome P450 26A1. Briefly: Inhibition of CYP26A1-mediated ATRA metabolism in human HL60 cells assessed as ATRA level at 5 uM incubated for 72 hrs by HPLC method (reference value: 3.6 uM). The format is cell-based. Particulars: hl-60, 72 h.
As to `COC(=O)C(Cn1ccnc1)NC(=O)c1c(C)nn(-c2ccccc2)c1Cl` (stereo not drawn), the Activity is 5.67 µM.

The target in another data set is T1, Cytochrome P450 26A1. The data set can be described thus: Inhibition of CYP26A1-mediated ATRA metabolism in human HL60 cells assessed as ATRA level at 5 uM incubated for 96 hrs by HPLC method (reference value: 1.21 uM). Particulars: hl-60, 96 h. The format is cell-based.
Regarding `COC(=O)C(Cn1ccnc1)NC(=O)c1c(C)nn(-c2ccccc2)c1Cl` (stereo not drawn), the Activity was found to be 3.51 µM.
